Data taken from ChEMBL document CHEMBL1136777, “Synthesis, anticancer activity, and inhibition of tubulin polymerization by conformationally restricted analogues of lavendustin A” (J Med Chem, 2003).

How the values were obtained:
[1] = system: MDA-MB-435 (Homo sapiens); test: Antiproliferative activity against human breast MDA-MB-435 cell line
HOP-62 = test: Antiproliferative activity against human lung HOP-62 cell line; type: functional
Outline: (§1)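 Adherent lines grown in RPMI 1640 with 5% fetal bovine serum and 2 mM L-glutamine, plated at 5000–40 000 cells/well and preincubated 24 h. Five drug concentrations were added for 48 h at 37 °C. Cells were fixed with cold TCA (10% final), stained with sulforhodamine B, and read at 515 nm. GI50 is the concentration giving 50% reduction in net protein increase relative to time-zero wells.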

[2] = Mean graph midpoint for growth inhibition of all human cancer cells was determined; type: functional, Cancer cell lines; design: unit: µM
Outline: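 Average of GI50 values over about 55 cell lines from the 48-h sulforhodamine B growth assay. Test range was 10^-4 to 10^-8 M, and values beyond it were set to those limits. Compounds with a first MGM of 10 μM or less were tested a second time and a standard deviation was calculated.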

OVCAR-3 = test: Antiproliferative activity against human ovarian OVCAR-3 cell line; type: functional
Outline: as §1

SN12C = test: Antiproliferative activity against human renal SN12C cell line; type: functional
Outline: as §1

HCT-116 = test: Antiproliferative activity against human colon HCT116 cell line; type: functional
Outline: as §1

SF-539 = test: Antiproliferative activity against human CNS SF-539 cell line; type: functional
Outline: as §1

DU-145 = test: Antiproliferative activity against human prostate DU-145 cell line; type: functional
Outline: as §1

Tubulin = Tubulin (Bos taurus, UniProt Q6B856+Q862F3); test: Inhibition of tubulin polymerization was determined at 1.2 mg/mL concentration; type: functional
Chain of Tubulin (Q6B856 whole entry): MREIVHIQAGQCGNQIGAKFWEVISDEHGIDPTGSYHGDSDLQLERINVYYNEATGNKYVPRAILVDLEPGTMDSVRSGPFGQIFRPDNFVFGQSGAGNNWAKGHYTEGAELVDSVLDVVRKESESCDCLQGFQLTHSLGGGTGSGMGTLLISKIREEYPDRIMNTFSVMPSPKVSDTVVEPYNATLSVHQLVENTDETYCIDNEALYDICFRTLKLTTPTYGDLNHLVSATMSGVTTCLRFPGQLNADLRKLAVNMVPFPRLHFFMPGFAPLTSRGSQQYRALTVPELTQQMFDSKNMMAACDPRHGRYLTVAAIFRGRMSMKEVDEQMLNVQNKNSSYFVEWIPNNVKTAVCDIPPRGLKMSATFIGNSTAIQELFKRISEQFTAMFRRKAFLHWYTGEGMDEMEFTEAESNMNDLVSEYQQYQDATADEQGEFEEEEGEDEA
Chain of Tubulin (Q862F3 whole entry): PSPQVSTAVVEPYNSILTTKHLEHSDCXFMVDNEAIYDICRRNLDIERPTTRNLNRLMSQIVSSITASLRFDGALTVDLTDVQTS

UACC-62 = test: Antiproliferative activity against human melanoma UACC-62 cell line; type: functional
Outline: as §1

CCRF-CEM = test: Antiproliferative activity against human leukemia CCRF-CEM cell line; type: functional
Outline: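 Suspension leukemia line grown in RPMI 1640 with 5% fetal bovine serum and 2 mM L-glutamine and preincubated 24 h. Drug was given at five concentrations for 48 h at 37 °C. Settled cells were fixed with 80% TCA (16% final), stained with sulforhodamine B, and read at 515 nm. GI50 was set at 50% reduction in net protein increase versus time-zero wells.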

SMILES	GI50 [1] [µM]	GI50 (HOP-62) [µM]	MGM [2]	GI50 (OVCAR-3) [µM]	GI50 (SN12C) [µM]	GI50 (HCT-116) [µM]	GI50 (SF-539) [µM]	GI50 (DU-145) [µM]	IC50 (Tubulin) [µM]	GI50 (UACC-62) [µM]	GI50 (CCRF-CEM) [µM]
COC(=O)c1cc(/C=C\c2cc(OC)ccc2OC)ccc1OC	10.9	32.9	15.5	4.9	30.2	20.1	10.6	18.1	> 40	14.8	
O=C(NCCc1ccccc1)c1cc(CCc2cc(O)ccc2O)ccc1O	3.9	13.9	6.4	4.4	49.8	12.5		14.5	5.5	11	
COC(=O)c1cc(C#Cc2cc(OC)ccc2OC)ccc1OC	> 100		30.9	13.6	37.9	37.7	81.1	43.6	> 40	29.3	36.8
CCCCCCNC(=O)c1cc(/C=C/c2cc(O)ccc2O)ccc1O									5		
O=C(NCCc1ccccc1)c1cc(/C=C/c2cc(O)ccc2O)ccc1O	4	9.3	3.8	2.9	5.1	1.8	2.4	10.1	4	2	2.1
O=C(NCCc1ccc(F)cc1)c1cc(/C=C/c2cc(O)ccc2O)ccc1O	3.8	8.8	3.5	2.7	5.6	1.9	2.2	11	2.9	2.1	1.8
COc1ccc(OC)c(CC(=O)c2ccc(O)c(C(=O)NCCc3ccc(F)cc3)c2)c1	0.6	1.5	3.6	1.4	4.3	4		1.7	1.4	4	2.4
COc1ccc(OC)c(CCc2ccc(O)c(C(=O)NCCc3ccc(F)cc3)c2)c1	0.5	15	6.9	3.2	15.8	5.3	3.2	4.2	1.4	6.6	3.2
CCCCCCNC(=O)c1cc(C#Cc2cc(OC)ccc2OC)ccc1OC	> 100	11.8	31.6	> 100	> 100	6.9	> 100	> 100	> 40	56.8	7.9
O=C(NCCc1ccc(F)cc1)c1cc(NCc2cc(O)ccc2O)ccc1O	13	12	0.35	11	7.7	9.2	9.2	18	6.4	7.8	0.29
O=C(NCCc1ccccc1)c1cc(/C=C\c2cc(O)ccc2O)ccc1O	1.7	3	1.4	1	6.8	3.5	1.6	1.8	5.4	2.1	0.2
COc1ccc(OC)c(C#Cc2ccc(OC)c(C(=O)NCCc3ccc(F)cc3)c2)c1	1.2	4.9	11.5		> 100	4.7		> 100	> 40	6	4.7
COc1ccc(OC)c(C#Cc2ccc(OC)c(C(=O)O)c2)c1	8.8	25.6	18.6	24.4	38.2	32.3	38.5	26.9	> 40	22.6	55
O=C(NCCc1ccccc1)c1cc(C#Cc2cc(O)ccc2O)ccc1O	2.9	10.3	3.8	2.8	5.7	10.5	9.6	12.7	3.7	1.9	0.3
CCCCCCNC(=O)c1cc(CCc2cc(O)ccc2O)ccc1O	3.2	7.4	4.4	2.4	2.2	3.6	2.2	7.4	6.2	3.3	5.1
COc1ccc(OC)c(/C=C\c2ccc(OC)c(C(=O)NCCc3ccc(F)cc3)c2)c1	2.1	8.1	4.5	4.2	6.4	3.8	5.9	> 100	> 40	3.5	3.4
CCCCCCNC(=O)c1cc(/C=C\c2cc(OC)ccc2OC)ccc1OC	10.3	31.9	16.6	16.1	63.1	21.1	23.6	45.6	> 40	25	24.7
COc1ccc(OC)c(/C=C\c2ccc(OC)c(C(=O)NCCc3ccccc3)c2)c1	3	> 100	38.9	5	> 100	47.3	> 100	> 100	> 40	16.4	12.3
COc1ccc(OC)c(C#Cc2ccc(OC)c(C(=O)NCCc3ccccc3)c2)c1	2.5	> 100	40.7	6.7	> 100	12	> 100	> 100	> 40	24.4	
CCCCCCNC(=O)c1cc(/C=C\c2cc(O)ccc2O)ccc1O	4.5	8.3	4.1	1.7	11.6	3.9	3.3	10.5	4.2	5.8	1.2
